Molecular target: Serotonin 2 (5-HT2) receptor (Rattus norvegicus) (UniProt P30994+P08909+P14842)
Assay: Binding affinity to the 5-hydroxytryptamine 2 receptor assayed by antagonism of serotonin-induced contractions in the rat jugular vein
Outline: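 Jugular vein rings mounted in organ baths of modified Krebs solution and equilibrated 1–2 h. Control cumulative serotonin contraction curves were run, then tissues were incubated 1 h with antagonist and serotonin curves were repeated. For each antagonist concentration, K_B = [B]/(dose ratio − 1), where dose ratio = agonist ED50 with antagonist / control ED50. Values reported as −log K_B.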

Sequence of Serotonin 2 (5-HT2) receptor (Rattus norvegicus) (P08909 whole entry, looked up): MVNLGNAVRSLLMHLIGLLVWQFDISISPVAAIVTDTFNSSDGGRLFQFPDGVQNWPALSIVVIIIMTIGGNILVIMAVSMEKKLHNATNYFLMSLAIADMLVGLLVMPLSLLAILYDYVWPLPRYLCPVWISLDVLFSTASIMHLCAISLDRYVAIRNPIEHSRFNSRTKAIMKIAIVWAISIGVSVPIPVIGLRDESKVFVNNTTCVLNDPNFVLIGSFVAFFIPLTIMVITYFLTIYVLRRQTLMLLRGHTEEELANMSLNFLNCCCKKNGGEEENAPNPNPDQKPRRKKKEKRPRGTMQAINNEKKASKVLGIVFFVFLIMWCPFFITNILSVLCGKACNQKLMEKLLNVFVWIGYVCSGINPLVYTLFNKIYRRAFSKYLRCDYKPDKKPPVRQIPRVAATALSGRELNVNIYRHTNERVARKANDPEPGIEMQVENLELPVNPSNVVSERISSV
Sequence of Serotonin 2 (5-HT2) receptor (Rattus norvegicus) (P14842 whole entry, looked up): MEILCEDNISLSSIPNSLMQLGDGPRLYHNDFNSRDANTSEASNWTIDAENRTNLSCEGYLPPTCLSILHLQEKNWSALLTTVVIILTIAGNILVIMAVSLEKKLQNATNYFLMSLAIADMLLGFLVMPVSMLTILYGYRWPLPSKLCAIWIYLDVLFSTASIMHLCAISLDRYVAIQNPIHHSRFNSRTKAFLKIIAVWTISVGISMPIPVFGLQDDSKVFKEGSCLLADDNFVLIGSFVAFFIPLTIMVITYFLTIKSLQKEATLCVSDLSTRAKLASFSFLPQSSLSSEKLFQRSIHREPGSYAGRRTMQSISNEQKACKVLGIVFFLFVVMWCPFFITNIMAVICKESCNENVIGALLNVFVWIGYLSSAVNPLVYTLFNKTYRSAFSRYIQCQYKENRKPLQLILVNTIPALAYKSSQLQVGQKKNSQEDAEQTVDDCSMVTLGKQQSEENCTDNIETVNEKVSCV
Sequence of Serotonin 2 (5-HT2) receptor (Rattus norvegicus) (P30994 whole entry, looked up): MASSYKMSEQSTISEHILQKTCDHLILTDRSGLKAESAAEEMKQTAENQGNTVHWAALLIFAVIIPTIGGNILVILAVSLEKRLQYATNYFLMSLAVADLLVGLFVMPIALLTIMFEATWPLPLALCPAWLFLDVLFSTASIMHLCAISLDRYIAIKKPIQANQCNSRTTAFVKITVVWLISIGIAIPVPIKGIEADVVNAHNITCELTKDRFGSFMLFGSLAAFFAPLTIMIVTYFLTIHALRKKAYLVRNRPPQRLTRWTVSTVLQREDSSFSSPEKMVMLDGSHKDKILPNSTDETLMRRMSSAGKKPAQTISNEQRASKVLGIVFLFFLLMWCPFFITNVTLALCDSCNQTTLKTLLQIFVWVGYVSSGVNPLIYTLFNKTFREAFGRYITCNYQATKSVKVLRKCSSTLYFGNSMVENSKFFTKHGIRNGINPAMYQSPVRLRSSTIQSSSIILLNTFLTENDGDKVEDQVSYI

Row | SMILES | -Log KB
1 | CC(C)n1cc2c3c(cccc31)C1C[C@@H](C(=O)O[C@H]3CC[C@@H](C)CC3)CN(C)C1C2 (some centres not stated) | 7.69
2 | CC(C)n1cc2c3c(cccc31)C1C[C@@H](C(=O)OC3CCCCC3O)CN(C)C1C2 (some centres not stated) | 9.47
3 | CC(C)n1cc2c3c(cccc31)C1C[C@@H](C(=O)OC3CCCCC3)CNC1C2 (some centres not stated) | < 6
4 | CCN1C[C@H](C(=O)OC2CCCCC2)CC2c3cccc4c3c(cn4C(C)C)CC21 (some centres not stated) | 7.81
5 | CC(C)N1C[C@H](C(=O)OC2CCCCC2)CC2c3cccc4c3c(cn4C(C)C)CC21 (some centres not stated) | 6.42
6 | CC(C)n1cc2c3c(cccc31)C1C[C@@H](C(=O)OC3CCCC3)CN(C)C1C2 (some centres not stated) | 8.91
7 | CN1C[C@H](C(=O)OC2CCCCC2)CC2c3cccc4c3c(cn4Cc3ccccc3)CC21 (some centres not stated) | 6.52
8 | CN1C[C@H](C(=O)OC2CCCCC2)CC2c3cccc4c3c(cn4C)CC21 (some centres not stated) | 8.12
9 | CC1CCCC(C)C1OC(=O)[C@@H]1CC2c3cccc4c3c(cn4C(C)C)CC2N(C)C1 (some centres not stated) | 7.32
10 | CC(O)C(C)OC(=O)[C@@H]1CC2c3cccc4c3c(cn4C(C)C)CC2N(C)C1 (some centres not stated) | 10.3
11 | CC(C)n1cc2c3c(cccc31)C1C[C@@H](C(=O)OC3CCC3)CN(C)C1C2 (some centres not stated) | 8.22
12 | CCCCN1C[C@H](C(=O)OC2CCCCC2)CC2c3cccc4c3c(cn4C(C)C)CC21 (some centres not stated) | 7.4
13 | CC(C)n1cc2c3c(cccc31)C1C[C@@H](C(=O)OC3CCC(O)CC3)CN(C)C1C2 (some centres not stated) | 10.2
14 | CCC(CC)n1cc2c3c(cccc31)C1C[C@@H](C(=O)OC3CCCCC3)CN(C)C1C2 (some centres not stated) | 7.31
15 | CC(C)n1cc2c3c(cccc31)C1C[C@@H](C(=O)OC3CCCCC3)CN(C)C1C2 (some centres not stated) | 8.67
16 | CC(C)n1cc2c3c(cccc31)C1C[C@@H](C(=O)OC3CCC(=O)CC3)CN(C)C1C2 (some centres not stated) | 10
17 | CN1C[C@H](C(=O)OC2CCCCC2)CC2c3cccc4[nH]cc(c34)CC21 (some centres not stated) | 8.05
18 | CC(C)n1cc2c3c(cccc31)C1C[C@@H](C(=O)O[C@H]3CC[C@H](C)CC3)CN(C)C1C2 (some centres not stated) | 7.21
19 | CC(C)n1cc2c3c(cccc31)C1C[C@@H](C(=O)OC3CCOCC3)CN(C)C1C2 (some centres not stated) | 9.86
20 | CC(C)n1cc2c3c(cccc31)C1C[C@@H](C(=O)OC3CCCCC3=O)CN(C)C1C2 (some centres not stated) | 9.31
21 | CC(C)n1cc2c3c(cccc31)C1C[C@@H](C(=O)OC3CCCCCC3)CN(C)C1C2 (some centres not stated) | 7.73
22 | CCCN1C[C@H](C(=O)OC2CCCCC2)CC2c3cccc4c3c(cn4C(C)C)CC21 (some centres not stated) | 7.07

— ChEMBL document CHEMBL1124253, “(8 beta)-Ergoline-8-carboxylic acid cycloalkyl esters as serotonin antagonists: structure-activity study” (J Med Chem, 1988)
